This is one part of a sample in which hits are shown more often than they occur.
T cruzi intra = intracellular Trypanosoma cruzi inhibition; intracellular Trypanosoma cruzi in host cells, plate reader; activity score (inhibition), % at 5.01 µM; 22,000 compounds, 4.9% hits; in the data active means activity score above about 55%;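 further: parasites and compound incubated about four days before reading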
INS-1E rescue = rescue of cytokine-induced death in INS-1E beta cells | INS-1E cytokine-induced death, ATP luminescence, 48 h; normalised: neutral wells 0, positive control 100 | protection from cytokine-induced ATP loss, % at 10 µM | 20,000 compounds, 0.1% hits;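 active means mean replicate protection from cytokine-induced ATP loss at least 50% and at least 75% of replicates each reaching 50%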
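Assay system – rat INS-1E insulinoma cell line · Quantity – 8000 cells per well · Buffer or medium – RPMI without phenol red, 5% FBS · Schedule – 48 h co-treatment, 10 min post-lysis read · Technique – luminescent ATP assay (CellTiter-Glo)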
YB-1 expr inh = YB-1 expression inhibition | U2OS, qRT-PCR YB-1 vs CDIP delta delta Cp, 16 h; active compounds read high; zero = DMSO, each unit about twofold | delta delta Cp (YB-1 minus CDIP) (concentration not given with the values) | 30,000 compounds, 0.37% hits;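 active means delta delta Cp rounded down to an integer at or above 3, about 3 SD of DMSO wells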;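 further: higher means less YB-1 transcript or more CDIP transcript relative to DMSO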
Hits are given with their value; . = inactive; / = no result shown.

SMILES	T cruzi intra	INS-1E rescue	YB-1 expr inh
O=c1cc(NCc2ccccc2)[nH]nc1-c1ccccc1	/	/	.
C[C@H]1CN([C@@H](C)CO)C(=O)c2cccc(NS(=O)(=O)c3ccccc3)c2O[C@H]1CN(C)CC1CC1	.	.	.
C[C@@H]1CN([C@@H](C)CO)C(=O)c2cccc(NC(=O)c3cnccn3)c2O[C@@H]1CN(C)Cc1ccc(Oc2ccccc2)cc1	.	.	.
CCc1nc2c(cnn2-c2ccccc2)c(=O)n1CCc1ccccc1	/	/	.
Cc1ccc(S(=O)(=O)Nc2cccc3c2O[C@@H](CN(C)Cc2ccc(Oc4ccccc4)cc2)[C@@H](C)CN([C@H](C)CO)C3=O)cc1	65	.	.
CC(=O)O[C@@H]1[C@@H](OC(=O)/C=C/c2ccccc2)[C@@H](OC(=O)/C=C/c2ccccc2)[C@H](O[C@H]2[C@@H]3C=CO[C@@H](O[C@@H]4O[C@H](CO)[C@@H](O)[C@H](O)[C@H]4O)[C@@H]3[C@@]3(CO)O[C@@H]23)O[C@H]1C	/	/	.
C[C@@H]1CN([C@H](C)CO)C(=O)c2cccc(NC(=O)Nc3ccccc3)c2O[C@H]1CN(C)Cc1ccc(C(=O)Nc2ccccc2N)cc1	76.1	.	.
C[C@@H]1CN([C@H](C)CO)C(=O)Cc2cc(NC(=O)Nc3ccc4c(c3)OCO4)ccc2O[C@@H]1CN(C)Cc1ccc(C(F)(F)F)cc1	75.6	.	.
CC(C)(C)C1CCC2(CC1)C(C#N)C2(C#N)C(=O)c1ccccc1 (stereo unspecified)	/	/	.
CCOC(=O)C1=C(c2ccccc2)NC(=S)NC1CC (stereo unspecified)	/	/	.
C[C@H]1CN([C@@H](C)CO)C(=O)Cc2cc(NC(=O)Nc3ccc(F)cc3)ccc2O[C@@H]1CN(C)Cc1ccc(C(F)(F)F)cc1	83.8	.	.
C[C@H](CO)N1C[C@H](C)[C@@H](CN(C)Cc2ccc(C(=O)Nc3ccccc3N)cc2)Oc2ccc(NS(=O)(=O)c3ccc(F)cc3)cc2C1=O	.	.	.
C[C@@H]1CN([C@H](C)CO)C(=O)c2cc(NS(=O)(=O)c3ccccc3)ccc2O[C@@H]1CN(C)Cc1ccc(Cl)c(Cl)c1	.	.	.
CC(C)c1ccc(NCC(O)COc2ccc(Cl)c(Cl)c2)cc1 (stereo unspecified)	/	/	.
C[C@H]1CN([C@@H](C)CO)C(=O)c2cccc(NS(=O)(=O)c3ccc(Cl)cc3)c2O[C@H]1CN(C)Cc1ccc(C(=O)Nc2ccccc2N)cc1	60	.	.
COc1ccc(NC(=O)Nc2cccc3c2O[C@@H](CN(C)Cc2ccc(C(=O)Nc4ccccc4N)cc2)[C@@H](C)CN([C@@H](C)CO)C3=O)cc1	.	.	.
NC(=O)c1ccc(N2CCN(C(c3ccccc3)c3ccccc3)CC2)nc1	/	/	.
O=C1CC(C2CCCO2)C(=O)N1c1cccc(C(F)(F)F)c1 (stereo unspecified)	/	/	5.8
Cc1noc(C)c1S(=O)(=O)Nc1ccc2c(c1)CC(=O)N([C@@H](C)CO)C[C@H](C)[C@H](CN(C)Cc1ccc(Oc3ccccc3)cc1)O2	.	.	.
C[C@H](CO)N1C[C@H](C)[C@H](CN(C)Cc2ccc(Cl)c(Cl)c2)Oc2ccc(NC(=O)Cc3cn(C)c4ccccc34)cc2CC1=O	.	.	.
C[C@H](CO)N1C[C@H](C)[C@@H](CN(C)Cc2ccc(Cl)c(Cl)c2)Oc2c(NC(=O)Nc3cccc4ccccc34)cccc2C1=O	68	.	.
CCCCCCCCCC/C=C\CCCCCCCc1cccc(O)c1C(=O)O	/	/	.
Cc1onc(-c2c(Cl)cccc2Cl)c1NC(=O)N1CCCC1=O	/	/	.
Cc1nn(Cc2nnc(SCc3c(Cl)cccc3Cl)o2)c(C)c1Br	/	/	.
C[C@H]1CN([C@@H](C)CO)C(=O)Cc2cc(NC(=O)Nc3cccc4ccccc34)ccc2O[C@H]1CN(C)Cc1ccc(Cl)c(Cl)c1	.	.	.
SMILES	T cruzi intra	INS-1E rescue	YB-1 expr inh
C[C@@H]1CCCCO[C@@H](CN(C)Cc2ccc(C(=O)Nc3ccccc3N)cc2)[C@@H](C)CN([C@H](C)CO)C(=O)c2cc(NS(=O)(=O)c3ccccc3)ccc2O1	.	.	.
C[C@@H]1CN([C@@H](C)CO)C(=O)c2cccc(NC(=O)Nc3ccccc3)c2O[C@@H]1CN(C)Cc1ccc(C(=O)O)cc1	.	.	.
O=C(CC(c1ccccc1)c1ccccc1)Nc1ccc(Cl)cc1	/	/	.
C[C@@H]1CN([C@H](C)CO)C(=O)Cc2cc(NC(=O)CCCCCC(=O)Nc3ccccc3N)ccc2O[C@@H]1CN(C)Cc1ccc(Cl)c(Cl)c1	66	.	.
C[C@H](CO)N1C[C@H](C)[C@H](CN(C)Cc2ccc(C(F)(F)F)cc2)Oc2c(NC(=O)c3nc4ccccc4s3)cccc2C1=O	67	.	.
Cc1ccccc1OCC1CN(CN(CC(C)C)CC(C)C)C(=O)O1 (stereo unspecified)	/	/	.
O=C(CCCCCC(=O)Nc1ccccc1O)N/N=C/c1cc(Br)cc([N+](=O)[O-])c1O	.	.	.
C[C@H]1CN([C@@H](C)CO)C(=O)c2cccc(NC(=O)c3ccncc3)c2O[C@H]1CN(C)C(=O)NC1CCCCC1	70.7	.	.
C[C@H](CO)N1C[C@H](C)[C@H](CN(C)C(=O)NC2CCCCC2)Oc2ncc(C#Cc3ccc(F)cc3)cc2C1=O	.	.	.
C[C@H](CO)N1C[C@H](C)[C@H](CN(C)Cc2ccc3c(c2)OCO3)Oc2ncc(-c3cc4ccccc4o3)cc2C1=O	78	/	.
C[C@@H]1CCCCO[C@H](CN(C)C(=O)Nc2ccc(C(F)(F)F)cc2)[C@@H](C)CN([C@H](C)CO)C(=O)c2cc(NC(=O)NC3CCCCC3)ccc2O1	68	.	.
COc1c(O)cc2occ(-c3ccccc3O)c(=O)c2c1O	/	/	.
C[C@H](CO)N1C[C@H](C)[C@H](CN(C)C(=O)Nc2ccc(C(F)(F)F)cc2)Oc2ccc(NC(=O)Nc3cccc4ccccc34)cc2CC1=O	.	.	.
CCC(=O)OCC(=O)[C@@]1(OC(=O)CC)[C@H](C)CC2C3C([C@@H](O)C[C@@]21C)[C@@]1(C)C=CC(=O)C=C1C[C@H]3Cl (stereo partly specified)	/	/	.
C[C@H](CO)N1C[C@H](C)[C@H](CN(C)CC2CC2)Oc2ccc(NC(=O)Nc3ccc(F)cc3)cc2CC1=O	.	.	.
C[C@H](CO)N1C[C@H](C)[C@H](CN(C)Cc2ccc(C(=O)O)cc2)Oc2c(NC(=O)c3cnccn3)cccc2C1=O	.	.	.
C[C@H]1CN([C@@H](C)CO)C(=O)Cc2cc(NC(=O)Cc3cn(C)c4ccccc34)ccc2O[C@H]1CN(C)Cc1ccc(Oc2ccccc2)cc1	59	.	.
C=CC1(C)OCO/C1=C\C[N+](C)(C)C (stereo unspecified)	/	/	.
C[C@H](CO)N1C[C@H](C)[C@H](CN(C)Cc2ccc(Cl)c(Cl)c2)Oc2ccc(NS(=O)(=O)c3ccc(Cl)cc3)cc2C1=O	.	.	.
CCCCC1CCC(C(=O)Oc2ccc(OCC)cc2)CC1 (stereo unspecified)	/	/	.
C[C@@H]1CN([C@@H](C)CO)C(=O)c2cccc(N(C)C)c2O[C@H]1CN(C)Cc1ccccc1	.	.	14
C=CC[C@@]1(C(=O)NCc2ccccc2)N=C(c2ccc(OCCCO)cc2)O[C@@H]1c1ccccc1	/	/	.
